Test results reported in ChEMBL document CHEMBL1806371, “Selenocyanates and diselenides: a new class of potent antileishmanial agents” (Eur J Med Chem, 2011).
Activity calls are given as the source filed them. The rule behind the calls is not given here.

Columns and labels:
[1] = test system: Jurkat; assay: Cytotoxicity against human Jurkat cells assessed as live cells in neubauer chamber after 24 hrs by trypan blue assay; format: cell-based
[2] = test system: THP-1; assay: Cytotoxicity against human THP1 cells assessed as live cells in neubauer chamber after 24 hrs by trypan blue assay; format: cell-based; details: THP-1, 24 h
[3] = test system: Leishmania infantum; assay: Antileishmanial activity against Leishmania infantum MCAN/ES/89/IPZ229/1/89 promastigotes assessed as growth inhibition at 6.25 uM after 24 hrs; format: functional
Procedure, shortened: (§1)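 Log-phase L. infantum promastigotes (RPMI-1640, 10% FCS, 25 mM HEPES, pH 7.2, 26 °C) treated at 2×10^6 parasites/mL for 24 h. Screening used 25, 12.5 and 6.25 μM to give percent growth inhibition. Living cells measured by flow cytometry with propidium iodide exclusion. At least three independent experiments.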

[4] = test system: Leishmania infantum; assay: Antileishmanial activity against Leishmania infantum MCAN/ES/89/IPZ229/1/89 promastigotes assessed as growth inhibition at 12.5 uM after 24 hrs; format: functional; procedure, shortened: as §1
[5] = test system: Leishmania infantum; assay: Antileishmanial activity against Leishmania infantum MCAN/ES/89/IPZ229/1/89 promastigotes after 24 hrs […]; format: functional, organism-based; details: MCAN/ES/89/IPZ229/1/89, 24 h; procedure, shortened: as §1
[6] = test system: Leishmania infantum; assay: Antileishmanial activity against Leishmania infantum MCAN/ES/89/IPZ229/1/89 promastigotes assessed as growth inhibition at 25 uM after 24 hrs; format: functional; procedure, shortened: as §1
[7] = test system: Leishmania infantum; assay: Antileishmanial activity against Leishmania infantum MCAN/ES/89/IPZ229/1/89 amastigotes after 24 hrs by microscopy; format: functional, organism-based; details: MCAN/ES/89/IPZ229/1/89, 24 h
Procedure, shortened: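 Axenic L. infantum amastigotes (M199, 10% FCS, pH 5.4, 37 °C) treated in log phase at 1×10^6 parasites/mL for 24 h. Living cells counted by flow cytometry with propidium iodide exclusion, with microscopic observation by phase contrast or fluorescence. At least three independent experiments.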

[8] = Selectivity ratio, ratio of IC50 for human Jurkat cells to IC50 for Leishmania infantum MCAN/ES/89/IPZ229/1/89 amastigotes; format: ADME, cell-based; details: read-out: Ratio IC50
Procedure, shortened: (§2)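 Selectivity index is IC50 against Jurkat or THP-1 cells divided by IC50 against L. infantum amastigotes. Host cells were treated in log phase at 4×10^5 cells/mL for 24 h at 37 °C, 5% CO2, at 0.08, 0.4, 2.0, 10.0 and 50.0 μM. Viability was measured by flow cytometry with propidium iodide exclusion.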

[9] = Selectivity ratio, ratio of IC50 for human THP1 cells to IC50 for Leishmania infantum MCAN/ES/89/IPZ229/1/89 amastigotes; format: ADME, cell-based; details: THP-1 cells, read-out: Ratio IC50; procedure, shortened: as §2
[10] = Human intestinal absorption in human; format: ADME, organism-based; details: read-out: HIA
Procedure, shortened: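 Values are computed, not measured. Human intestinal absorption (%) and Caco-2 permeability (nm/s) were predicted in silico with the PreADMET program.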

[11] = Permeability across human Caco2 cells; format: ADME, cell-based; details: Caco-2, read-out: permeability

N#C[Se]Cc1cccc([N+](=O)[O-])c1
IC50 [1]: 12.2 µM
IC50 [2]: 9.32 µM
GI [3]: 47.2%
GI [4]: 80.5%
IC50 [5]: 4.18 µM
GI [6]: 97%
IC50 [7]: 0.57 µM
selectivity ratio [8]: 21
selectivity ratio [9]: 16

Cc1ccc(C[Se]C#N)cc1
IC50 [1]: 14.4 µM
IC50 [2]: 24 µM
GI [3]: 52.8%
GI [4]: 82.8%
IC50 [5]: 11.8 µM
GI [6]: 98.6%
IC50 [7]: 3.33 µM
selectivity ratio [8]: 4
selectivity ratio [9]: 7

O=[N+]([O-])c1ccc(CC[Se][Se]CCc2ccc([N+](=O)[O-])cc2)cc1
GI [3]: 1.2%
GI [4]: 3.2%
GI [6]: 28.4%

N#C[Se]Cc1cccc(C#N)c1
IC50 [1]: 8.71 µM
IC50 [2]: 7.6 µM
GI [3]: 42.2%
GI [4]: 71.2%
IC50 [5]: 6.06 µM
GI [6]: 93%
IC50 [7]: 0.53 µM
selectivity ratio [8]: 16
selectivity ratio [9]: 14

N#Cc1ccc(C[Se][Se]Cc2ccc(C#N)cc2)cc1
GI [3]: 10.9%
GI [4]: 21.9%
GI [6]: 32.8%

N#C[Se]Cc1ccc(C#N)cc1
IC50 [1]: 13.4 µM
IC50 [2]: 7.97 µM
GI [3]: 51.5%
GI [4]: 80.4%
IC50 [5]: 4.14 µM
GI [6]: 97%
IC50 [7]: 0.55 µM
selectivity ratio [8]: 24
selectivity ratio [9]: 15

c1ccc2cc(C[Se][Se]Cc3ccc4ccccc4c3)ccc2c1
growth inhibition (GI) [6]: inactive

CN(C)c1ccc([Se]C#N)cc1
IC50 [1]: 29.3 µM
IC50 [2]: 44.7 µM
GI [3]: 54.4%
GI [4]: 86.7%
IC50 [5]: 9.24 µM
GI [6]: 97.3%
IC50 [7]: 2.79 µM
selectivity ratio [8]: 10
selectivity ratio [9]: 16

Cc1ccc(C[Se][Se]Cc2ccc(C)cc2)cc1
growth inhibition (GI) [3]: inactive
growth inhibition (GI) [4]: inactive
GI [6]: 2.5%

N#C[Se]Cc1ccccc1C#N
IC50 [1]: 17.1 µM
IC50 [2]: 17.1 µM
GI [3]: 31.4%
GI [4]: 62.4%
IC50 [5]: 7.75 µM
GI [6]: 90.2%
IC50 [7]: 3.16 µM
selectivity ratio [8]: 5
selectivity ratio [9]: 5

COc1ccc(C[Se][Se]Cc2ccc(OC)cc2)cc1
GI [3]: 0.5%
GI [4]: 9.9%
GI [6]: 31.7%

N#C[Se]Cc1ccc([N+](=O)[O-])cc1
IC50 [1]: 6.86 µM
IC50 [2]: 16.8 µM
GI [3]: 82.3%
GI [4]: 95%
IC50 [5]: 4.3 µM
GI [6]: 98%
IC50 [7]: 0.68 µM
selectivity ratio [8]: 10
selectivity ratio [9]: 25

CSc1ccc(C[Se]C#N)cc1
IC50 [1]: 5.07 µM
IC50 [2]: 17 µM
GI [3]: 77.3%
GI [4]: 92.9%
IC50 [5]: 11.6 µM
GI [6]: 97.2%
IC50 [7]: 3.02 µM
selectivity ratio [8]: 2
selectivity ratio [9]: 6

O=[N+]([O-])c1cccc(C[Se][Se]Cc2cccc([N+](=O)[O-])c2)c1
GI [3]: 18.1%
GI [4]: 29.4%
GI [6]: 41.2%

FC(F)(F)c1ccc(C[Se][Se]Cc2ccc(C(F)(F)F)cc2)cc1
GI [3]: 11%
GI [4]: 6%
GI [6]: 12.2%

Nc1ccc([Se][Se]c2ccc(N)c(C(=O)O)c2)cc1C(=O)O
growth inhibition (GI) [6]: inactive

Brc1ccc(C[Se][Se]Cc2ccc(Br)cc2)cc1
growth inhibition (GI) [3]: inactive
GI [4]: 1.9%
GI [6]: 12.2%

N#C[Se]Cc1ccc(Br)cc1
IC50 [1]: 12.7 µM
IC50 [2]: 28.9 µM
GI [3]: 49.2%
GI [4]: 80.8%
IC50 [5]: 11.6 µM
GI [6]: 97.1%
IC50 [7]: 7.95 µM
selectivity ratio [8]: 2
selectivity ratio [9]: 4

N#C[Se]CCc1ccc([N+](=O)[O-])cc1
IC50 [1]: 2.4 µM
IC50 [2]: 17.2 µM
GI [3]: 46.6%
GI [4]: 81.8%
IC50 [5]: 11.9 µM
GI [6]: 88.9%
IC50 [7]: 3.8 µM
selectivity ratio [8]: 1
selectivity ratio [9]: 5

N#C[Se]c1ccc(N)cc1
IC50 [1]: 43.8 µM
IC50 [2]: > 50 µM
GI [3]: 14.4%
GI [4]: 38.2%
IC50 [5]: 11.2 µM
GI [6]: 76.3%
IC50 [7]: 9.29 µM
selectivity ratio [8]: 5
selectivity ratio [9]: > 5

CSc1ccc(C[Se][Se]Cc2ccc(SC)cc2)cc1
growth inhibition (GI) [3]: inactive
growth inhibition (GI) [4]: inactive
GI [6]: 17.5%

CC(=O)Nc1ccc([Se][Se]c2ccc(NC(C)=O)c(C(=O)O)c2)cc1C(=O)O
growth inhibition (GI) [6]: inactive

CC(=O)Nc1ccc([Se]C#N)cc1C(=O)O
growth inhibition (GI) [6]: inactive

N#C[Se]Cc1ccc2ccccc2c1
IC50 [1]: 14 µM
IC50 [2]: 16.8 µM
GI [3]: 37.1%
GI [4]: 81.1%
IC50 [5]: 11.2 µM
GI [6]: 91.5%
IC50 [7]: 3.72 µM
selectivity ratio [8]: 4
selectivity ratio [9]: 5

N#Cc1cccc(C[Se][Se]Cc2cccc(C#N)c2)c1
GI [3]: 22.6%
GI [4]: 35.4%
GI [6]: 44.3%

N#Cc1ccccc1C[Se][Se]Cc1ccccc1C#N
GI [3]: 7.3%
GI [4]: 16.5%
GI [6]: 31.5%

CCCCCCCCCCCCCCCCOP(=O)([O-])OCC[N+](C)(C)C [MILTEFOSINE]
IC50 [1]: 33.4 µM
IC50 [2]: 18.5 µM
Fa [10]: 99%
IC50 [5]: 15 µM
IC50 [7]: 2.84 µM
Papp [11]: 2.17 ×10⁻⁶ cm/s
selectivity ratio [8]: 17
selectivity ratio [9]: 7

N#C[Se]c1ccc(N)c(C(=O)O)c1
growth inhibition (GI) [6]: inactive

N#C[Se]Cc1ccc(C(F)(F)F)cc1
IC50 [1]: 7.31 µM
IC50 [2]: 19.8 µM
GI [3]: 79.4%
GI [4]: 97.2%
IC50 [5]: 11.3 µM
GI [6]: 98.8%
IC50 [7]: 2.14 µM
selectivity ratio [8]: 3
selectivity ratio [9]: 9

N#C[Se]Cc1ccccc1 [BENZYLSELENOCYANATE]
IC50 [1]: 10.7 µM
IC50 [2]: 25 µM
GI [3]: 46.5%
GI [4]: 64.1%
IC50 [5]: 7.95 µM
GI [6]: 99.4%
IC50 [7]: 2.58 µM
selectivity ratio [8]: 4
selectivity ratio [9]: 10
